The text below walks through data of ChEMBL document CHEMBL1833818, “Synthesis of phenanthroindolizidine alkaloids and evaluation of their antitumor activities and toxicities” (Bioorg Med Chem Lett, 2011).

The IC50 is the concentration needed to halve the response being measured.

Series [1] deals with HCT-116. Briefly: Cytotoxicity against human HCT116 cells after 96 hrs by […] assay. In kind it is functional, cell-based. The note with it: HCT-116, 96 h. In outline:
(§1)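 Exponentially growing cells seeded at 10³ cells/well; serially diluted compounds added next day, 96 h exposure. Tetrazolium reagent (2-(2-methoxy-4-nitrophenyl)-3-(4-nitrophenyl)-5-(2,4-disulfophenyl)-2H-tetrazolium) added, 1 h at 37 °C, absorbance 450 nm. IC50 = concentration inhibiting growth 50% versus solvent-treated cells.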

The subject of the next series is A549. Briefly: Cytotoxicity against human A549 cells after 96 hrs by […] assay. In kind it is functional, cell-based. The note with it: A549, 96 h. The gist of the method: as §1
The next series concerns HT-29. Briefly: Cytotoxicity against human HT-29 cells after 96 hrs by […] assay. The note with it: HT-29, 96 h. In kind it is functional, cell-based. In outline:
as §1

In series [2] the test system is HCT-116. Kind of series: Antitumor activity against human HCT116 cells xenografted in nude mouse assessed as tumor growth inhibition at 200 mg/kg, ip administered 10 times on days 1 to 5 and 8 to 12 measured on day 21 post-implantation relative to control. As to conditions: HCT-116, ip, 504 h, route intraperitoneal, read-out: GI. In kind it is functional. In outline:
(§2)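 HCT116 cells (2 × 10⁶/mouse) implanted s.c. in 6-week-old male nude mice; groups of 5 formed when estimated tumor volume reached about 100 mm³ (day 0). Dosing i.p. on days 1–5 and 8–12. Tumors excised and weighed day 21 after inoculation; inhibition rate (%) = [1 − mean tumor weight treated/mean tumor weight control] × 100.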

Series [3] concerns Mus musculus. Briefly: Toxicity in human HCT116 cells xenografted nude mouse assessed as mortality at 200 mg/kg, ip. On the set-up: dose 200 mg/kg, route intraperitoneal. The note with it: in vivo. In kind it is organism-based, HCT-116. In outline:
(§3)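 HCT116 cells, 2 × 10⁶ per mouse, implanted s.c. in 6-week-old male nude mice. Mice were grouped 5 per group once the estimated tumour volume reached about 100 mm³ (day 0). Samples were given i.p. 10 times, on days 1–5 and 8–12. Tumours were excised and weighed on day 21 after inoculation. Mortality was recorded per group.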

For series [4], the system named is Mus musculus. Briefly: Toxicity in human HCT116 cells xenografted nude mouse assessed as mortality at 100 mg/kg, ip. In kind it is organism-based, HCT-116. Also noted: dose 100 mg/kg, route intraperitoneal. As to conditions: in vivo. In outline:
as §3
A general note: In xenograft studies the graft and the host belong to different species.

Series [5] relates to HCT-116. Briefly: Antitumor activity against human HCT116 cells xenografted in nude mouse assessed as tumor growth inhibition at 100 mg/kg, ip administered 10 times on days 1 to 5 and 8 to 12 measured on day 21 post-implantation relative to control. In kind it is functional. The note with it: HCT-116, ip, 504 h, route intraperitoneal, read-out: GI. In outline: as §2
The nature of series [6]: Toxicity in human HCT116 cells xenografted nude mouse assessed as mortality at 6.25 mg/kg, ip. In kind it is organism-based, HCT-116. On the set-up: dose 6.25 mg/kg, route intraperitoneal. As to conditions: in vivo, read-out: Activity. The gist of the method:
as §3

The nature of series [7]: Antitumor activity against mouse Meth-A cells xenografted in BALB/c mouse assessed as tumor growth inhibition at 25 mg/kg, iv administered on day 1, 5, 9 and measured on day 21 post-implantation relative to control. In kind it is functional. As to conditions: read-out: GI. The gist of the method:
(§4)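 Meth A sarcoma cells (2.5 × 10⁵/mouse) inoculated s.c. into 7-week-old male BALB/c mice, 5 per group; i.v. injection on days 1, 5 and 9. Tumors excised and weighed on day 21 post-inoculation; inhibition rate (%) = [1 − mean tumor weight treated/mean tumor weight control] × 100. Mortality also recorded.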

Series [8] concerns Mus musculus. Briefly: Toxicity in mouse Meth-A cells xenografted BALB/c mouse assessed as mortality at 50 mg/kg, iv. In kind it is organism-based. Also noted: dose 50 mg/kg, route intravenous. As to conditions: in vivo. The gist of the method: (§5)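 Meth A sarcoma cells, 2.5 × 10⁵ per mouse, inoculated s.c. into 7-week-old male BALB/c mice, 5 per group. Samples were injected i.v. on days 1, 5 and 9. Tumours were excised and weighed on day 21 after inoculation. Mortality was recorded per group as deaths/5.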

Series [9] has as its system Mus musculus. Briefly: Toxicity in mouse Meth-A cells xenografted BALB/c mouse assessed as mortality at 25 mg/kg, iv. In kind it is organism-based. The note with it: in vivo. Also noted: dose 25 mg/kg, route intravenous. The gist of the method:
as §5

A short description of series [10]: Antitumor activity against mouse Meth-A cells xenografted in BALB/c mouse assessed as tumor growth inhibition at 50 mg/kg, iv administered on day 1, 5, 9 and measured on day 21 post-implantation relative to control. In kind it is functional. The note with it: read-out: GI. In outline:
as §4

For series [11], the system named is HCT-116. Kind of series: Antitumor activity against human HCT116 cells xenografted in nude mouse assessed as tumor growth inhibition at 135 mg/kg, ip administered 10 times on days 1 to 5 and 8 to 12 measured on day 21 post-implantation relative to control. In kind it is functional. The note with it: HCT-116, ip, 504 h, route intraperitoneal, read-out: GI. The gist of the method: as §2

The subject of series [12] is Mus musculus. Kind of series: Toxicity in mouse Meth-A cells xenografted BALB/c mouse assessed as mortality at 100 mg/kg, iv. In kind it is organism-based. On the set-up: dose 100 mg/kg, route intravenous. The note with it: in vivo. In outline: as §5
A short description of series [13]: Antitumor activity against mouse Meth-A cells xenografted in BALB/c mouse assessed as tumor growth inhibition at 100 mg/kg, iv administered on day 1, 5, 9 and measured on day 21 post-implantation relative to control. In kind it is functional. The note with it: read-out: GI. The gist of the method:
as §4

The subject of series [14] is Mus musculus. Kind of series: Toxicity in human HCT116 cells xenografted nude mouse assessed as mortality at 135 mg/kg, ip. The note with it: in vivo. In kind it is organism-based, HCT-116. On the set-up: dose 135 mg/kg, route intraperitoneal. In outline:
as §3

For the compound `COc1cc2c3c(c4ccc(O)cc4c2cc1OC)[C@@H](O)[C@H]1CCCN1C3`, the IC50 came out at 32.4 nM with HCT-116 [1], 30.6 nM with A549 and 37 nM in the series on HT-29.

On to `COc1ccc2c3c(c4cc(OC)c(OC)cc4c2c1)CN1CCC[C@H]1C3`, for which the IC50 with HCT-116 [1] stood at 41.7 nM; in the series with A549, 43.8 nM; in the series with HT-29, 45.1 nM.

Consider `COc1cc2c3c(c4ccc(O)cc4c2cc1OC)C[C@H]1CCCN1C3`, for which the IC50 in the series on HCT-116 [1] stood at 59.9 nM; with A549 it was 58.2 nM; in the series on HT-29 it was 158 nM.

In the case of `COc1cc2c3c(c4cc(O)ccc4c2cc1OC)C[C@@H]1CCCN1C3`, the 50% inhibitory concentration (IC50) was found to be 23.5 nM in the series on HCT-116 [1], 21.6 nM in the series with A549 and 32.1 nM in the series on HT-29.

As for `COc1cc2c3c(c4cccc(O)c4c2cc1OC)C[C@@H]1CCCN1C3`, the 50% inhibitory concentration (IC50) in the series on HCT-116 [1] was 4.7 nM; in the series on A549, 5.5 nM; in the series with HT-29, 452 nM.

For `COc1cc2c3c(c4ccc(OC(C)=O)cc4c2cc1OC)C[C@@H]1CCCN1C3`, the results for the IC50 with HCT-116 [1], in the series on A549 and with HT-29 were 2 nM, 2.8 nM and 3.5 nM, respectively. Also, in the series on HCT-116 [2], the inhibition in vivo at 200 mg/kg was 34.7%. Moreover, the Activity result in the series with Mus musculus [3] is “Non-toxic”.

In the case of `COc1cc2c3c(c4ccccc4c2cc1OC)C[C@@H]1CCCN1C3`, the IC50 was found to be 49.6 nM with HCT-116 [1], 48.9 nM in the series with A549 and 57.1 nM in the series with HT-29. For the same compound, in the series with Mus musculus [4], the Activity result is listed as “Non-toxic”. The inhibition in vivo at 100 mg/kg with HCT-116 [5] is 21%.

In the case of `COc1cc2c3c(c4ccc(F)cc4c2cc1OC)C[C@@H]1CCCN1C3`, the values for the IC50 with HCT-116 [1], in the series on A549 and in the series on HT-29 were 48.1 nM, 51 nM and 58.9 nM, respectively. For the same compound, the Activity result in the series with Mus musculus [4] is recorded as “Non-toxic”; with Mus musculus [3], “Toxic”. Moreover, in series [6], the mortality was determined as 10%. In addition, the inhibition in vivo at 100 mg/kg with HCT-116 [5] is 30.7%.

Consider `CCc1ccc2c3c(c4cc(OC)c(OC)cc4c2c1)CN1CCC[C@H]1C3`, for which the results for the IC50 with HCT-116 [1], in the series on A549 and with HT-29 were 403 nM, 441 nM and 484 nM, respectively.

Consider `CCOc1cc2c3c(c4ccc(O)cc4c2cc1OCC)C[C@@H]1CCCN1C3`, for which the figures for the concentration for half-maximal inhibition (IC50) in the series with HCT-116 [1], in the series with A549 and in the series with HT-29 were 38.8 nM, 42.2 nM and 80.5 nM, respectively.

With `Oc1ccc2c3c(c4cc5c(cc4c2c1)OCO5)CN1CCC[C@H]1C3`, the 50% inhibitory concentration (IC50) in the series with HCT-116 [1] was determined as 377 nM; in the series on A549, 392 nM; in the series with HT-29, 879 nM.

Turning to `COc1cc2c3c(c4ccc(O)cc4c2cc1OC)[C@@H](O)[C@@H]1CCCN1C3`, the IC50 in the series on HCT-116 [1] turned out to be 44.4 nM; with A549 it was 52.3 nM; with HT-29, 53.6 nM.

On to `COc1cc2c3c(c4ccc(O)cc4c2cc1OC)[C@H](O)[C@H]1CCCN1C3`, for which the IC50 with HCT-116 [1] stood at 671 nM; with A549, 818 nM; with HT-29, 935 nM.

As for `COc1cc2c3c(c4ccc(O)cc4c2cc1OC)C[C@@H]1CCCN1C3`, the half-maximal inhibitory concentration (IC50) with HCT-116 [1] amounted to 0.5 nM; in the series on A549 it was 0.6 nM; with HT-29, 1.8 nM. Further, in [7], the inhibition in vivo at 25 mg/kg stood at 46.9%. Besides, the Activity entry in the series on Mus musculus [8], in the series on Mus musculus [9], in the series with Mus musculus [4] and in the series on Mus musculus [3] was “Non-toxic” throughout. Further, in the series with HCT-116 [2], the inhibition in vivo at 200 mg/kg was 48.7%. Further, the inhibition in vivo at 100 mg/kg with HCT-116 [5] was 35.7%. Further, the inhibition in vivo at 50 mg/kg in series [10] is 70.8%.

With `CCc1c2c(nc3ccc(OC(=O)N4CCC(N5CCCCC5)CC4)cc13)-c1cc3c(c(=O)n1C2)COC(=O)[C@]3(O)CC.Cl`, in the series on HCT-116 [11], the inhibition in vivo at 135 mg/kg is 77%. Besides, the Activity entry in the series with Mus musculus [12], with Mus musculus [8] and with Mus musculus [14] was “Non-toxic” each time. Besides, the inhibition in vivo at 100 mg/kg in series [13] was determined as 78.3%. Further, in series [10], the inhibition in vivo at 50 mg/kg is 46.2%.

Take `COc1cc2c3c(c4ccc(O)cc4c2cc1OC)[C@H](O)[C@@H]1CCCN1C3` [TYLOPHORIDICINE E]: the IC50 came to 1.3 nM in the series on HCT-116 [1], 2.7 nM with A549 and 2.9 nM with HT-29. Moreover, in [7], the inhibition in vivo at 25 mg/kg amounted to 30.6%. The results for the Activity entry with Mus musculus [8] and with Mus musculus [9] were “Toxic” and “Non-toxic”, respectively.
